Like-named read-outs stand apart in the source and are kept apart here.
What was measured:
hNET = hNET (Homo sapiens, UniProt P23975); assay: Competitive inhibition of ^123I-MIBG binding/uptake in C6-hNET cells; type: cell-based
How it was run: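 C6 cells stably transduced with hNET; triplicate samples of ~0.5×10^6 cells with ~3.7 kBq 123I-MIBG and 0.005–50 nmol unlabeled benzylguanidine competitor in 0.5 mL medium, 37 °C, 2 h. Cells collected by rapid filtration on glass microfiber filters, washed 3× with ice-cold Tris-buffered saline pH 7.4, gamma counted. Cell-bound activity plotted against competitor concentration; IC50 by least-squares fit.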

C6-hNET xenografts = assay: PET imaging with ROI analysis of mice bearing C6-hNET and C6-WT xenografts; type: in vivo; conditions: for PET image-based tumor-to-intestine signal ratio: C6-hNET xenograft
How it was run: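 Male athymic NCr-nu/nu mice (7–9 weeks) implanted subcutaneously with 5×10^6 C6-hNET cells (right shoulder) and 5×10^6 C6-WT cells (left shoulder) in medium/matrigel 1:1. Scanned at day 20 with tumors 150–350 mm³. Tail-vein injection of 3.7–11.1 MBq 18F tracer in saline. R4 microPET under 2% isoflurane, 10-min acquisitions at 1 h and 4 h p.i., 350–750 keV window. ROI maximum pixel values (%ID/mL) used; 5–7 animals per group.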

[1] = tested on: C6-hNET and C6-WT xenografts; assay: Biodistribution in animals bearing dual C6-hNET and C6-WT xenografts; type: in vivo, mice; conditions: for % Injected Dose/g tissue, C6-WT: C6-WT xenograft; for % Injected Dose/g tissue, C6-hNET: C6-hNET xenograft
C6-hNET cells = assay: In vitro uptake in hNET-transduced and wild-type C6 cells; type: cell-based, rat; conditions: 2 h incubation at 37 °C
How it was run: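 Both C6-hNET and wild-type C6 cells grown in DMEM HG. 1.0×10^6 cells in 1.0 mL medium, in triplicate, shaken with radiotracer (~11.1 kBq 18F-labeled or ~3.7 kBq radioiodinated) at 37 °C for 2 h. Cells filtered on glass microfiber filters, washed 3× with ice-cold TBS pH 7.4, gamma counted as % added activity per 10^6 cells. Nonspecific uptake measured with 200 µM MIBG (final). 2–5 independent experiments.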

mouse serum protein = assay: Plasma protein binding by ultrafiltration, mouse; type: in vitro ADME; conditions: 37 °C, 0.5 h
How it was run: (§1)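 Radiotracer in 10 µL (~7.4 kBq 18F; ~3.7 kBq 123I) added to 190 µL human or mouse plasma, in triplicate, gently shaken 37 °C, 0.5 h. Ultrafiltration by centrifugation 10 min at 9,000 rpm. 20 µL of pre-filtration plasma (total) and 20 µL of ultrafiltrate (unbound) gamma counted; unbound fraction taken from ultrafiltrate relative to total.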

[2] = Lipophilicity: distribution coefficient between 1-octanol and PBS pH 7.4; type: physicochemical; conditions: 1-octanol/PBS
How it was run: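 Octanol and PBS (pH 7.4) pre-equilibrated together for 24 h. Radiotracer (~11.1 kBq 18F; ~3.7 kBq 123I) added to the octanol/PBS pair, in triplicate, shaken 2 h at room temperature, then centrifuged 5 min at 2,000 rpm. Aliquots of each phase gamma counted; logD = log10(octanol counts/PBS counts).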

human serum protein = assay: Plasma protein binding by ultrafiltration, human; type: in vitro ADME; conditions: 37 °C, 0.5 h
How it was run: as §1

[3] = C6-hNET cells, ^123I-MIBG as radioligand, 37 °C, 2 h

Chain of hNET (P23975 whole entry): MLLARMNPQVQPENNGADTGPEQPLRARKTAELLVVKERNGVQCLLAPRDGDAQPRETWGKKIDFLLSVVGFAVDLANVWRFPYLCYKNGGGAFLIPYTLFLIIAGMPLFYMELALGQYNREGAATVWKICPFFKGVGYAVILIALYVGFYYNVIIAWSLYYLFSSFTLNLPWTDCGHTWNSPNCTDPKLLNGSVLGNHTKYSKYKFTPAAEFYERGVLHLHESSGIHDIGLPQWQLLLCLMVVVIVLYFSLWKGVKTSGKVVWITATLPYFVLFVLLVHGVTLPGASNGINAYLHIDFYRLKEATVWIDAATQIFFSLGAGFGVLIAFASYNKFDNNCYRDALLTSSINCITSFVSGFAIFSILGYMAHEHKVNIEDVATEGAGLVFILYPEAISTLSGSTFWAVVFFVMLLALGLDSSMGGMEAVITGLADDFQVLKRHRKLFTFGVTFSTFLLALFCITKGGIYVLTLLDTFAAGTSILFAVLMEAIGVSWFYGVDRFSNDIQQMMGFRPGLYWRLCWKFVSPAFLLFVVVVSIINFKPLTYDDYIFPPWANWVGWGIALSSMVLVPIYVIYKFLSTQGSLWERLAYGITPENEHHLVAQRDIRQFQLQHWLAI

| Structure (SMILES) | IC50 (hNET; [3]) [µM] | % Injected Dose/g tissue, Adrenals ([1]; 4 h p.i.) [%ID/g] | % Injected Dose/g tissue, Blood ([1]; 4 h p.i.) [%ID/g] | % Injected Dose/g tissue, Bone ([1]; 4 h p.i.) [%ID/g] | % Injected Dose/g tissue, C6-WT ([1]; 4 h p.i.) [%ID/g] | % Injected Dose/g tissue, Heart ([1]; 4 h p.i.) [%ID/g] | % Injected Dose/g tissue, Intestinal contents (L) ([1]; 4 h p.i.) [%ID/g] | % Injected Dose/g tissue, Intestinal contents (S) ([1]; 4 h p.i.) [%ID/g] | % Injected Dose/g tissue, Intestinal wall (L) ([1]; 4 h p.i.) [%ID/g] | % Injected Dose/g tissue, Intestinal wall (S) ([1]; 4 h p.i.) [%ID/g] | % Injected Dose/g tissue, Kidneys ([1]; 4 h p.i.) [%ID/g] | % Injected Dose/g tissue, Liver ([1]; 4 h p.i.) [%ID/g] | % Injected Dose/g tissue, Lungs ([1]; 4 h p.i.) [%ID/g] | % Injected Dose/g tissue, Muscle ([1]; 4 h p.i.) [%ID/g] | % Injected Dose/g tissue, Pancreas ([1]; 4 h p.i.) [%ID/g] | % Injected Dose/g tissue, Salivary glands ([1]; 4 h p.i.) [%ID/g] | % Injected Dose/g tissue, Spleen ([1]; 4 h p.i.) [%ID/g] | % Injected Dose/g tissue, Stomach ([1]; 4 h p.i.) [%ID/g] | other results |
| --- | --- | --- | --- | --- | --- | --- | --- | --- | --- | --- | --- | --- | --- | --- | --- | --- | --- | --- | --- |
| N=C(N)NCc1cccc(I)c1 [MIBG, meta-iodobenzylguanidine] | 1.72 ± 0.58 |  |  |  |  |  |  |  |  |  |  |  |  |  |  |  |  |  |  |
| N=C(N)NCc1cccc([18F])c1 [[^18F]MFBG] [meta-[^18F]fluorobenzylguanidine] |  | 5.56±2.34 | 0.25±0.05 | 0.89±0.16 | 0.57±0.08 | 2.21±0.66 | 1.26±0.23 | 1.36±0.11 | 1.72±0.52 | 2.16±0.26 | 0.99±0.29 | 2.05±0.30 | 1.30±0.20 | 0.62±0.09 | 0.78±0.06 | 6.09±1.02 | 1.50±0.19 | 0.46±0.12 | fold higher accumulation in C6-hNET tumors than [^18F]PFBG (C6-hNET xenografts; 1 h p.i., in vivo): 1.6 fold; PET image-based tumor-to-intestine signal ratio (C6-hNET xenografts; 1 h post injection): 1.3±0.2; PET image-based tumor-to-intestine signal ratio (C6-hNET xenografts; 4 h post injection): 2.4±0.3; % Injected Dose/g tissue, C6-hNET ([1]; 4 h p.i.): 4.25±0.95 %ID/g; C6-hNET/tissue ratio, Blood ([1]; C6-hNET/Blood, 4 h p.i.): 17.1±4.4; C6-hNET/tissue ratio, Intestine wall (L) ([1]; C6-hNET/Intestine wall (L), 4 h p.i.): 1.8±0.7; C6-hNET/tissue ratio, Intestine wall (S) ([1]; C6-hNET/Intestine wall (S), 4 h p.i.): 1.9±0.4; C6-hNET/tissue ratio, Liver ([1]; C6-hNET/Liver, 4 h p.i.): 2.1±0.4; C6-hNET/tissue ratio, Muscle ([1]; C6-hNET/Muscle, 4 h p.i.): 6.8±0.9; C6-hNET/tissue ratio, Salivary gland ([1]; C6-hNET/Salivary gland, 4 h p.i.): 0.7±0.1; fold lower affinity to hNET compared to ^123I/[^124I]MIBG (hNET; from IC50 values in C6-hNET cells): 2.8 fold |
| N=C(N)NCc1ccc([18F])cc1 [[^18F]PFBG, para-[^18F]fluorobenzylguanidine] |  |  |  |  |  |  |  |  |  |  |  |  |  |  |  |  |  |  | PET image-based tumor-to-intestine signal ratio (C6-hNET xenografts; 1 h post injection): 0.4±0.1; PET image-based tumor-to-intestine signal ratio (C6-hNET xenografts; 4 h post injection): 1.5±0.3; fold lower uptake in C6-hNET cells than that of ^123I/[^124I]MIBG (C6-hNET cells): 4 fold |
| N=C(N)NCc1cccc([131I])c1 [[^124I]MIBG, meta-iodobenzylguanidine] |  | 13.9±1.7 | 0.76±0.15 | 2.56±0.27 | 1.27±0.10 | 19.6±2.5 | 3.62±0.89 | 6.92±1.79 | 7.88±0.74 | 10.3±0.6 | 2.09±0.10 | 5.42±0.44 | 9.50±2.26 | 3.21±0.28 | 3.48±0.31 | 29.1±1.8 | 4.43±0.35 | 2.85±0.54 | % Injected Dose/g tissue, Adrenals ([1]; 24 h p.i.): 7.46±1.78 %ID/g; % Injected Dose/g tissue, Blood ([1]; 24 h p.i.): 0.21±0.02 %ID/g; % Injected Dose/g tissue, Bone ([1]; 24 h p.i.): 0.45±0.09 %ID/g; % Injected Dose/g tissue, C6-WT ([1]; 24 h p.i.): 0.22±0.02 %ID/g; % Injected Dose/g tissue, C6-hNET ([1]; 24 h p.i.): 3.58±0.55 %ID/g; % Injected Dose/g tissue, Heart ([1]; 24 h p.i.): 2.93±0.17 %ID/g; % Injected Dose/g tissue, Intestinal contents (L) ([1]; 24 h p.i.): 2.00±0.06 %ID/g; % Injected Dose/g tissue, Intestinal contents (S) ([1]; 24 h p.i.): 1.76±0.40 %ID/g; % Injected Dose/g tissue, Intestinal wall (L) ([1]; 24 h p.i.): 3.18±0.45 %ID/g; % Injected Dose/g tissue, Intestinal wall (S) ([1]; 24 h p.i.): 2.66±0.18 %ID/g; % Injected Dose/g tissue, Kidneys ([1]; 24 h p.i.): 0.64±0.04 %ID/g; % Injected Dose/g tissue, Liver ([1]; 24 h p.i.): 1.00±0.05 %ID/g; % Injected Dose/g tissue, Lungs ([1]; 24 h p.i.): 1.55±0.37 %ID/g; % Injected Dose/g tissue, Muscle ([1]; 24 h p.i.): 0.69±0.07 %ID/g; % Injected Dose/g tissue, Pancreas ([1]; 24 h p.i.): 0.75±0.10 %ID/g; % Injected Dose/g tissue, Salivary glands ([1]; 24 h p.i.): 7.95±0.81 %ID/g; % Injected Dose/g tissue, Spleen ([1]; 24 h p.i.): 1.36±0.27 %ID/g; % Injected Dose/g tissue, Stomach ([1]; 24 h p.i.): 1.08±0.08 %ID/g |
| N=C(N)NCc1cccc(I)c1 [^123I-MIBG, meta-iodobenzylguanidine] |  | 7.34±2.63 | 0.66±0.10 | 0.71±0.10 | 0.49±0.04 | 2.10±0.14 | 2.25±0.29 | 5.24±0.46 | 2.96±0.74 | 3.67±1.05 | 0.84±0.11 | 2.27±0.18 | 2.84±0.38 | 0.95±0.13 | 1.15±0.13 | 8.41±0.83 | 2.51±0.29 | 0.77±0.34 | % unbound to mouse serum protein (mouse serum protein): 29.2±2.0 (n = 2) %; logD at 2 h [2]: 0.42 ± 0.01; % Injected Dose/g tissue, C6-hNET ([1]; 4 h p.i.): 4.02±0.35 %ID/g; % unbound to human serum protein (human serum protein): 12.4±0.5 (n = 2) %; IC50 (hNET): 1.7 ± 0.6 µM |

Continued, in another order:

| IC50 (hNET; [3]) [µM] | Structure (SMILES) | % Injected Dose/g tissue, Adrenals ([1]; 4 h p.i.) [%ID/g] | % Injected Dose/g tissue, Blood ([1]; 4 h p.i.) [%ID/g] | % Injected Dose/g tissue, Bone ([1]; 4 h p.i.) [%ID/g] | % Injected Dose/g tissue, C6-WT ([1]; 4 h p.i.) [%ID/g] | % Injected Dose/g tissue, Heart ([1]; 4 h p.i.) [%ID/g] | % Injected Dose/g tissue, Intestinal contents (L) ([1]; 4 h p.i.) [%ID/g] | % Injected Dose/g tissue, Intestinal contents (S) ([1]; 4 h p.i.) [%ID/g] | % Injected Dose/g tissue, Intestinal wall (L) ([1]; 4 h p.i.) [%ID/g] | % Injected Dose/g tissue, Intestinal wall (S) ([1]; 4 h p.i.) [%ID/g] | % Injected Dose/g tissue, Kidneys ([1]; 4 h p.i.) [%ID/g] | % Injected Dose/g tissue, Liver ([1]; 4 h p.i.) [%ID/g] | % Injected Dose/g tissue, Lungs ([1]; 4 h p.i.) [%ID/g] | % Injected Dose/g tissue, Muscle ([1]; 4 h p.i.) [%ID/g] | % Injected Dose/g tissue, Pancreas ([1]; 4 h p.i.) [%ID/g] | % Injected Dose/g tissue, Salivary glands ([1]; 4 h p.i.) [%ID/g] | % Injected Dose/g tissue, Spleen ([1]; 4 h p.i.) [%ID/g] | % Injected Dose/g tissue, Stomach ([1]; 4 h p.i.) [%ID/g] | other results |
| --- | --- | --- | --- | --- | --- | --- | --- | --- | --- | --- | --- | --- | --- | --- | --- | --- | --- | --- | --- |
| 4.86 ± 0.59 | N=C(N)NCc1cccc(F)c1 [MFBG] |  |  |  |  |  |  |  |  |  |  |  |  |  |  |  |  |  |  |
| 9.8 ± 2.5 | NC(N)=NCc1ccc(F)cc1 [PFBG] |  |  |  |  |  |  |  |  |  |  |  |  |  |  |  |  |  |  |
| 7.2 ± 0.5 | N=C(N)NCc1ccc(I)cc1 [PIBG, para-iodobenzylguanidine] |  |  |  |  |  |  |  |  |  |  |  |  |  |  |  |  |  |  |
| 4.9 ± 0.6 | N=C(N)NCc1cccc(F)c1 [[^18F]MFBG] [meta-[^18F]fluorobenzylguanidine] |  |  |  |  |  |  |  |  |  |  |  |  |  |  |  |  |  |  |
| 9.8 ± 2.5 | N=C(N)NCc1ccc(F)cc1 [[^18F]PFBG, para-[^18F]fluorobenzylguanidine] |  |  |  |  |  |  |  |  |  |  |  |  |  |  |  |  |  |  |
